Consider 9 molecules from ChEMBL document CHEMBL1800063, “Isolation and structural elucidation of proline-containing cyclopentapeptides from an endolichenic Xylaria sp” (2011).

Calls of active or inactive are those of the source. No cut-off for these calls is given here.

One assay deals with Candida albicans. The assay can be described thus: Antifungal activity against Candida albicans SC5314 at 1 ug/mL after 16 hrs by broth microdilution method in presence of 0.004 ug/mL ketoconazole relative to compound alone. It is filed as functional. (In general: In broth dilution the organism is exposed to a series of concentrations in liquid medium.)
For the molecule `CC(C)[C@@H]1OC(=O)[C@@H](Cc2ccccc2)N(C)C(=O)[C@H](C(C)C)OC(=O)[C@@H](Cc2ccccc2)N(C)C(=O)[C@H](C(C)C)OC(=O)[C@@H](Cc2ccccc2)N(C)C1=O` [BEAUVERICIN], the “fractional inhibitory concentration index (FICI)” value is recorded as less than 0.375.

The next assay concerns Candida albicans. In words: Antifungal activity against Candida albicans SC5314 at 6.25 ug/mL after 16 hrs by broth microdilution method in presence of 0.004 ug/mL ketoconazole relative to compound alone. It is filed as functional.
Turning to `CC[C@@H](C)[C@H]1NC(=O)[C@H](C(C)C)NC(=O)[C@H](Cc2ccccc2)N(C)C(=O)[C@@H]2CCCN2C(=O)[C@H](CC(C)C)NC1=O`, the “fractional inhibitory concentration index (FICI)” value is listed as less than 0.3125.

The test system of a further assay is Candida albicans. The assay can be described thus: Antifungal activity against Candida albicans SC5314 at 100 ug/mL after 16 hrs by CLSI M-27A broth microdilution method in presence of 0.004 ug/mL ketoconazole relative to compound alone. It is filed as functional, organism-based.
On to `CC(C)C(C)/C=C/[C@@H](C)[C@H]1CCC2=C3C=CC4=CC(=O)CC[C@]4(C)[C@H]3CC[C@@]21C` (some centres not stated), for which the result was inactive.
On the same count and under the same terms, the entry for `CC(C)[C@@H](C)/C=C/[C@@H](C)[C@H]1CC[C@@H]2[C@]1(C)CCC1[C@]23C=CC2(CC(O)CC[C@]12C)OO3` (some centres not stated) is “inactive”; for `CO[C@@H]1C=C2C3CC[C@H](C(C)/C=C/C(C)C(C)C)[C@@]3(C)CC[C@@H]2[C@@]2(C)CC[C@H](O)C[C@]12O` (some centres not stated) it is “inactive”; for `C[C@]1(CCO)CC[C@H]2C(=CC[C@@H]3[C@]2(C)CCC[C@@]3(C)C(=O)O)C1` it is “inactive”.
With `CC(C)[C@@H](C)/C=C/[C@@H](C)[C@H]1CC[C@H]2C3=CC=C4C[C@@H](O)CC[C@]4(C)[C@H]3CC[C@]12C`, the result was inactive.
On to `CC(C)[C@@H](C)/C=C/[C@@H](C)[C@H]1CC[C@H]2C3=C[C@@H](O)[C@@]4(O)C[C@@H](O)CC[C@]4(C)[C@H]3CC[C@]12C`, for which the outcome was inactive.
The same measure, in the same setting: the entry for `CC(C)[C@@H](C)/C=C/[C@@H](C)[C@H]1CC[C@H]2C3=CC(=O)C4=CC(=O)CC[C@]4(C)[C@H]3CC[C@]12C` is “inactive”.

For the next assay, the system named is Candida albicans. In words: Antifungal activity against Candida albicans SC5314 at 100 ug/mL after 16 hrs by broth microdilution method. It is filed as functional, organism-based. Put shortly: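 Candida albicans SC5314 broth microdilution adapted from CLSI M-27A. Overnight culture suspended in RPMI 1640 at 1 × 10^4 cfu/mL. 2 μL of sample plus 80 μL of suspension per well, incubated at 35 °C for 16 h. Ketoconazole was the positive control. Growth was read as optical density against blank-control wells to give the MIC.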
With `CC(C)C(C)/C=C/[C@@H](C)[C@H]1CCC2=C3C=CC4=CC(=O)CC[C@]4(C)[C@H]3CC[C@@]21C` (some centres not stated), the outcome was inactive.
As to `CC(C)[C@@H](C)/C=C/[C@@H](C)[C@H]1CC[C@@H]2[C@]1(C)CCC1[C@]23C=CC2(CC(O)CC[C@]12C)OO3` (some centres not stated), the outcome was inactive.
On the same count and under the same terms, next, `CO[C@@H]1C=C2C3CC[C@H](C(C)/C=C/C(C)C(C)C)[C@@]3(C)CC[C@@H]2[C@@]2(C)CC[C@H](O)C[C@]12O` (some centres not stated): “inactive”; `C[C@]1(CCO)CC[C@H]2C(=CC[C@@H]3[C@]2(C)CCC[C@@]3(C)C(=O)O)C1`: “inactive”.
With `CC(C)[C@@H](C)/C=C/[C@@H](C)[C@H]1CC[C@H]2C3=CC=C4C[C@@H](O)CC[C@]4(C)[C@H]3CC[C@]12C`, the result was inactive.
On to `CC(C)[C@@H](C)/C=C/[C@@H](C)[C@H]1CC[C@H]2C3=C[C@@H](O)[C@@]4(O)C[C@@H](O)CC[C@]4(C)[C@H]3CC[C@]12C`, for which the result was inactive.
On to `CC[C@@H](C)[C@H]1NC(=O)[C@H](C(C)C)NC(=O)[C@H](Cc2ccccc2)N(C)C(=O)[C@@H]2CCCN2C(=O)[C@H](CC(C)C)NC1=O`, for which the outcome was inactive.
On the same count and under the same terms, the entry for `CC(C)[C@@H](C)/C=C/[C@@H](C)[C@H]1CC[C@H]2C3=CC(=O)C4=CC(=O)CC[C@]4(C)[C@H]3CC[C@]12C` is “inactive”.
